The values below come from ChEMBL document CHEMBL1629686, “Substrate selectivity and a novel role in inhibitor discrimination by residue 237 in the KPC-2 beta-lactamase” (Antimicrob Agents Chemother, 2010).

As usually defined, the MIC is the lowest concentration found to suppress growth. In general, Km refers to the concentration of substrate that gives half-maximal velocity. As a reminder, the kcat is the maximal rate divided by the concentration of active sites.

Structures are written as SMILES.

The subject of assay [1] is Escherichia coli. The assay is described as follows: Antimicrobial activity against Escherichia coli DH10B harboring plasmid pBR322-catI carrying beta-lactamase KPC-2 by agar dilution method in presence of beta-lactamase inhibitor Sulbactam. The conditions noted are these: K-12 DH10B. The format is functional.
Assay [2] concerns Escherichia coli. As to the kind of experiment: Antimicrobial activity against Escherichia coli DH10B harboring beta-lactamase KPC-2 T237F mutant by agar dilution method in presence of beta-lactamase inhibitor Sulbactam. The format is functional. The conditions noted are these: K-12 DH10B. The method, boiled down: (§1)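 LB agar dilution MICs by CLSI criteria, applied with a Steers replicator. […] Hosts were E. coli DH10B carrying pBC SK(+) with wild-type blaKPC-2 or a position 237 variant.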

Assay [3] concerns Escherichia coli. As to the kind of experiment: Antimicrobial activity against Escherichia coli DH10B harboring beta-lactamase KPC-2 T237P mutant by agar dilution method in presence of beta-lactamase inhibitor Sulbactam. The format is functional. The conditions noted are these: K-12 DH10B. The method, boiled down: (§2)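 LB agar dilution MICs per CLSI criteria, inoculated with a Steers replicator. […] Strains: E. coli DH10B alone, DH10B carrying empty pBC SK(+), or DH10B carrying pBC SK(+)-blaKPC-2 position 237 variants made by site-saturation mutagenesis and confirmed by sequencing. Plasmid selection used 20 mg/liter chloramphenicol.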
(In general: In agar dilution, organisms are placed on agar that contains the substance at set levels.)

In assay [4] the test system is Escherichia coli. The assay is described as follows: Antimicrobial activity against Escherichia coli DH10B harboring beta-lactamase KPC-2 T237Y mutant by agar dilution method in presence of beta-lactamase inhibitor Sulbactam. Type of assay: functional. The conditions noted are these: K-12 DH10B. The method, boiled down:
as §1

The test system of assay [5] is Escherichia coli. The assay is described as follows: Antimicrobial activity against Escherichia coli DH10B harboring beta-lactamase KPC-2 T237S mutant by agar dilution method in presence of beta-lactamase inhibitor clavulanic acid. The format is functional. The following applies: K-12 DH10B. The method, boiled down: as §1
Assay [6] deals with Escherichia coli. The assay is described as follows: Antimicrobial activity against Escherichia coli DH10B harboring beta-lactamase KPC-2 T237M mutant by agar dilution method in presence of beta-lactamase inhibitor clavulanic acid. Type of assay: functional. The conditions noted are these: K-12 DH10B. The method in brief: as §1
Assay [7] deals with Escherichia coli. The assay is described as follows: Antimicrobial activity against Escherichia coli DH10B harboring beta-lactamase KPC-2 T237R mutant by agar dilution method in presence of beta-lactamase inhibitor Sulbactam. Type of assay: functional. The conditions noted are these: K-12 DH10B. The method in brief: as §2
Assay [8] relates to Escherichia coli. The assay is described as follows: Antimicrobial activity against Escherichia coli DH10B by agar dilution method in presence of beta-lactamase inhibitor Sulbactam. The conditions noted are these: K-12 DH10B. Type of assay: functional. The method, boiled down:
as §2

The subject of assay [9] is Escherichia coli. The assay is described as follows: Antimicrobial activity against Escherichia coli DH10B harboring beta-lactamase KPC-2 T237L mutant by agar dilution method in presence of beta-lactamase inhibitor Sulbactam. The format is functional. The conditions noted are these: K-12 DH10B. The method in brief: as §1
The subject of assay [10] is Escherichia coli. The assay is described as follows: Antimicrobial activity against Escherichia coli DH10B harboring beta-lactamase KPC-2 T237D mutant by agar dilution method in presence of beta-lactamase inhibitor Sulbactam. Type of assay: functional. The following applies: K-12 DH10B. The method, boiled down:
as §1

For assay [11], the system named is Escherichia coli. The assay is described as follows: Antimicrobial activity against Escherichia coli DH10B harboring beta-lactamase KPC-2 T237E mutant by agar dilution method in presence of beta-lactamase inhibitor Sulbactam. Type of assay: functional. The following applies: K-12 DH10B. The method in brief: as §1
Assay [12] has as its system Escherichia coli. The assay is described as follows: Antimicrobial activity against Escherichia coli DH10B harboring plasmid […] by agar dilution method in presence of beta-lactamase inhibitor Sulbactam. The format is functional. The conditions noted are these: K-12 DH10B. The method, boiled down: as §2
The subject of assay [13] is Escherichia coli. As to the kind of experiment: Antimicrobial activity against Escherichia coli DH10B harboring beta-lactamase KPC-2 T237E mutant by agar dilution method in presence of beta-lactamase inhibitor clavulanic acid. The format is functional. The following applies: K-12 DH10B. The method, boiled down:
as §1

For assay [14], the system named is Escherichia coli. The assay is described as follows: Antimicrobial activity against Escherichia coli DH10B harboring beta-lactamase KPC-2 T237Q mutant by agar dilution method in presence of beta-lactamase inhibitor clavulanic acid. Type of assay: functional. The following applies: K-12 DH10B. The method, boiled down: as §1
Assay [15] deals with Escherichia coli. As to the kind of experiment: Antimicrobial activity against Escherichia coli DH10B harboring beta-lactamase KPC-2 T237G mutant by agar dilution method in presence of beta-lactamase inhibitor Sulbactam. Type of assay: functional. The conditions noted are these: K-12 DH10B. The method in brief: as §1
Assay [16] deals with Escherichia coli. As to the kind of experiment: Antimicrobial activity against Escherichia coli DH10B harboring beta-lactamase KPC-2 T237I mutant by agar dilution method in presence of beta-lactamase inhibitor clavulanic acid. Type of assay: functional. The following applies: K-12 DH10B. The method, boiled down:
as §1

The test system of assay [17] is Escherichia coli. The assay is described as follows: Antimicrobial activity against Escherichia coli DH10B harboring beta-lactamase KPC-2 T237H mutant by agar dilution method in presence of beta-lactamase inhibitor Sulbactam. The format is functional. The following applies: K-12 DH10B. The method in brief: as §1
Assay [18] relates to Klebsiella pneumoniae. As to the kind of experiment: Antimicrobial activity against Klebsiella pneumoniae 1534 expressing beta-lactamase KPC-2 by agar dilution method in presence of beta-lactamase inhibitor Tazobactam. The format is functional. The method in brief:
(§3)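 LB agar dilution MIC following CLSI criteria, inoculated with a Steers replicator. Tested as piperacillin-tazobactam at a fixed 8:1 ratio.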

Assay [19] deals with Escherichia coli. The assay is described as follows: Antimicrobial activity against Escherichia coli DH10B harboring beta-lactamase KPC-2 T237F mutant by agar dilution method in presence of beta-lactamase inhibitor Tazobactam. Type of assay: functional. The following applies: K-12 DH10B. The method in brief:
(§4)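 LB agar dilution MICs by CLSI criteria, inoculated with a Steers replicator. […] Strains were E. coli DH10B with or without pBC SK(+) carrying wild-type blaKPC-2 or a position 237 variant.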

Assay [20] relates to Escherichia coli. As to the kind of experiment: Antimicrobial activity against Escherichia coli DH10B harboring beta-lactamase KPC-2 T237P mutant by agar dilution method in presence of beta-lactamase inhibitor Tazobactam. Type of assay: functional. The following applies: K-12 DH10B. The method in brief: as §4
In assay [21] the test system is Escherichia coli. As to the kind of experiment: Antimicrobial activity against Escherichia coli DH10B harboring beta-lactamase KPC-2 T237G mutant by agar dilution method in presence of beta-lactamase inhibitor Tazobactam. Type of assay: functional. The following applies: K-12 DH10B. The method, boiled down:
as §4

The test system of assay [22] is Klebsiella pneumoniae. As to the kind of experiment: Selectivity index, Ratio of Kcat/Km for Klebsiella pneumoniae 1534 beta-lactamase KPC-2 T237S mutant to ratio of Kcat/Km for Klebsiella pneumoniae 1534 beta-lactamase KPC-2 by spectrophotometric analysis. The method in brief: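 Kinetics used purified enzymes in 10 mM PBS, pH 7.4, room temperature, with 10 nM enzyme and substrate in excess. Km and Vmax came from a Michaelis-Menten fit. kcat/Km of the variant was compared with wild type as ΔΔG = −RT ln of the kcat/Km ratio.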

The test system of assay [23] is Klebsiella pneumoniae. As to the kind of experiment: Activity of Klebsiella pneumoniae 1534 beta-lactamase KPC-2 T237S mutant by spectrophotometric analysis. The method in brief:
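Purified KPC-2 variant enzymes (periplasmic lysate from E. coli, preparative isoelectric focusing). Hydrolysis followed by diode-array spectrophotometry in 10 mM PBS, pH 7.4, room temperature. Enzyme at 10 nM with substrate in molar excess for pseudo-first-order conditions. Vmax and Km came from a nonlinear least-squares Michaelis-Menten fit.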

Assay [24] concerns Escherichia coli. As to the kind of experiment: Antimicrobial activity against Escherichia coli DH10B harboring beta-lactamase KPC-2 T237A mutant by agar dilution method in presence of beta-lactamase inhibitor Tazobactam. The format is functional. The conditions noted are these: K-12 DH10B. The method in brief:
as §4

Assay [25] deals with Escherichia coli. As to the kind of experiment: Antimicrobial activity against Escherichia coli DH10B harboring beta-lactamase KPC-2 T237I mutant by agar dilution method in presence of beta-lactamase inhibitor Tazobactam. Type of assay: functional. The conditions noted are these: K-12 DH10B. The method, boiled down:
as §4

Assay [26] deals with Escherichia coli. As to the kind of experiment: Antimicrobial activity against Escherichia coli DH10B harboring beta-lactamase KPC-2 T237D mutant by agar dilution method in presence of beta-lactamase inhibitor Tazobactam. The format is functional. The following applies: K-12 DH10B. The method, boiled down: as §4
For assay [27], the system named is Escherichia coli. The assay is described as follows: Antimicrobial activity against Escherichia coli DH10B harboring plasmid […] by agar dilution method in presence of beta-lactamase inhibitor Tazobactam. Type of assay: functional. The following applies: K-12 DH10B. The method in brief: as §3

For `CC1(C)S[C@@H]2[C@H](NC(=O)[C@H](N)c3ccccc3)C(=O)N2[C@H]1C(=O)O` [AMPICILLIN], the MIC in the assay on Escherichia coli [1] is 512 µg/mL; in the assay on Escherichia coli [2], 8 µg/mL; in the assay on Escherichia coli [3], 1 µg/mL; in the assay with Escherichia coli [4] it was 8 µg/mL; in the assay with Escherichia coli [5], 4 µg/mL; in the assay with Escherichia coli [6], 8 µg/mL. Besides, the MIC in the assay with Escherichia coli [7] came out at 1 µg/mL; in the assay with Escherichia coli [8] it was 1 µg/mL; in the assay on Escherichia coli [9], 16 µg/mL; in the assay with Escherichia coli [10] it was 16 µg/mL; with Escherichia coli [11] it was 8 µg/mL; with Escherichia coli [12] it was 1 µg/mL. For the same compound, the MIC in the assay on Escherichia coli [13] came to 8 µg/mL; in the assay with Escherichia coli [14] it was 8 µg/mL; in the assay with Escherichia coli [15] it was 16 µg/mL; with Escherichia coli [16] it was 8 µg/mL; with Escherichia coli [17], 16 µg/mL.

In the case of `CCN1CCN(C(=O)N[C@@H](C(=O)N[C@@H]2C(=O)N3[C@@H]2SC(C)(C)[C@@H]3C(=O)O)c2ccccc2)C(=O)C1=O` [PIPERACILLIN], the MIC in the assay on Klebsiella pneumoniae [18] is 64 µg/mL; in the assay with Escherichia coli [19], 0.5 µg/mL; in the assay on Escherichia coli [20], 0.5 µg/mL; in the assay with Escherichia coli [21], 1 µg/mL; in the assay with Escherichia coli [24] it was 4 µg/mL; in the assay with Escherichia coli [25], 1 µg/mL. The MIC in the assay with Escherichia coli [26] was found to be 1 µg/mL; with Escherichia coli [27] it was 0.5 µg/mL. Also, the fold change (FC) in the assay on Klebsiella pneumoniae [22] turned out to be 2.7. Moreover, the Km in the assay on Klebsiella pneumoniae [23] was determined as 6 µM. Moreover, the catalytic constant (kcat) in the assay on Klebsiella pneumoniae [23] worked out at 42 s⁻¹.
